Screening results (PubChem BioAssay)
Hck Nef HTS = human Hck-Nef kinase inhibition | P08631 | Recombinant Hck-YEEI plus Nef, Z-Lyte FRET kinase assay | inhibition, % at 20 µM | actives 0.68% (n = 220,000) | AID 463187;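 active = Hck-Nef kinase inhibition above about 50%, limit read from the data; inactive = inhibition below that limit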;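 note: 0% = DMSO with Hck plus Nef and 100% = Hck alone without Nef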
Runt-SMMHC FRET = Runt domain-CBFb-SMMHC interaction inhibition. Cerulean-Runt/Venus-CBFb-SMMHC FRET ratio 530/480, 1 h. inhibition, % at 20 µM. actives 0.74% (n = 220,000);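 active = mean inhibition across duplicate retests at 20 µM reaching about 50%, limit read from the data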;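 note: 0% = DMSO wells and 100% = wells with excess untagged CBFb-SMMHC; inhibitors lower the FRET ratio by blocking Runt binding to CBFb-SMMHC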
Target sequence (Q01196 whole entry, looked up, the tested form may be a part): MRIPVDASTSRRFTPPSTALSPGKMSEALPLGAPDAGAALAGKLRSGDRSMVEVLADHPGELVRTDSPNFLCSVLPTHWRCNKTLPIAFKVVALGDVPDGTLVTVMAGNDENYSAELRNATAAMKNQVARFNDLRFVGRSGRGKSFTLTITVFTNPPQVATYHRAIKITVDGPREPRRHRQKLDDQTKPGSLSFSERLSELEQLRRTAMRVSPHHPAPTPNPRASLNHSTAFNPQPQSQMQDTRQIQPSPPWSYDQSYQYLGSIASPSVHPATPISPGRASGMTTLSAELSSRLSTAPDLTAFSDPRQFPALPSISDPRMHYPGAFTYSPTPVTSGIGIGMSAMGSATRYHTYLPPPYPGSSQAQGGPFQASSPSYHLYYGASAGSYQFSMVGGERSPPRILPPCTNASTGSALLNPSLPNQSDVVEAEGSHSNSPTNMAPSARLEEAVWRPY
Target sequence (Q13951 whole entry, looked up, the tested form may be a part): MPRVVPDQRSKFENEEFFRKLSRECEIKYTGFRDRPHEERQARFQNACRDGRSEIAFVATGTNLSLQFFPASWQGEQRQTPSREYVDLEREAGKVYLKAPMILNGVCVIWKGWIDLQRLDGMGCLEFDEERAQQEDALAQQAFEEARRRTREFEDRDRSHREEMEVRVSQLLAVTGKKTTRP
RanGTP-Impb inh = inhibitors of RanGTP-importin-beta interaction, primary screen, biochemical, FRET, CFP-Ran, YFP-importin-beta, homogeneous. AID 2216. cell-free CFP-Ran/YFP-importin-beta FRET ratio. actives 1.1% (n = 300,000). inhibition, % (no concentration beside the values);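 active = more than half of the replicate wells show a fall in the fluorescence ratio signal beyond about 16%, limit read from the data, passing the limit was not always enough; inconclusive = exactly half of the replicate wells pass the set limit; inactive = fewer than half of replicates pass the limit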;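 note: 0% = DMSO wells and 100% = Ran loaded with GDP instead of GTP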
Runt-CBFb FRET = inhibitors of human RUNX1 Runt domain binding to CBFb; Q01196+Q13951; Cerulean-Runt/Venus-CBFb FRET ratio 530/480, 1 h; inhibition, % at 20 µM; actives 0.46% (n = 220,000); AID 1496;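 active = inhibition over about 50% at 20 µM in the single-dose screen, limit read from the data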;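 note: 0% = DMSO wells and 100% = excess unlabeled CBFb competitor control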
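System: Cerulean-labeled Runt domain protein | Quantity: 100 nM of each labeled protein | Schedule: 1 h compound exposure, room temperature | Detection: Fluorescence energy transfer, 422 nm excitation, 530/480 nm emission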
TbHK1 inh = T. brucei hexokinase 1 inhibition | actives 0.11% (n = 220,000) | recombinant TbHK1, G6PDH-coupled NADH A340 | inhibition, % at 10 µM | AID 1430;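 active = inhibition of 50% or more in the single-dose primary screen; inactive = inhibition below 50%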
Hck-Nef confirm = confirmation of Hck-Nef kinase inhibitors | shares compounds with Hck Nef HTS | Recombinant Hck-YEEI:Nef, Z-Lyte FRET kinase assay | calls only at 10 µM | actives 28% (n = 1,300) | AID 463188;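 active = average inhibition of at least 50%, with Z-scores no higher than 3 in both the phospho-tyrosine peptide and fluorescence counterscreens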
* hit, by the source's call; i = inactive; ? = inconclusive; nt = no result shown; + = active, no number. An excerpt weighted towards active compounds, which were near 1.9% of everything screened.

SMILES	Hck Nef HTS	Runt-SMMHC FRET	RanGTP-Impb inh	Runt-CBFb FRET	TbHK1 inh	Hck-Nef confirm
COc1nc(C)cc(C)c1S(=O)(=O)c1ccccc1C	nt	nt	-3	nt	nt	nt
COc1ccc(CCC(=O)N(C)CC(=O)Nc2cc(C)ccc2C)cc1	-3	3	4	0	10	nt
N#Cc1c(-c2ccccc2)nc(SCC(=O)N2c3ccccc3Sc3ccccc32)[nH]c1=O	82*	-10	-1	-6	9	nt
COc1ccc(C(=O)NC(=S)NCCO)cc1Br	2	-7	5	0	2	nt
NC(=S)N/N=C/c1coc2ccc(Br)cc2c1=O	73*	0	0	3	-7	+
CCOC(=O)[C@@H]1[C@H]2COc3ccccc3[C@@H]2N2C(=O)N(c3cccc(C)c3)C(=O)[C@]12C	nt	nt	3	nt	nt	nt
Cn1c(=O)[nH]c(=O)c2c1nc(N/N=C/C(Br)=C/c1ccccc1)n2CCO	60*	-17	?	5	-43	+
O=C(COc1ccc(/C=N/NC(=O)c2cc3ccccc3o2)cc1Cl)Nc1ccccc1	86*	0	-3	-1	-22	+
CNC(=S)N(Cc1cc2cc(OC)c(OC)cc2[nH]c1=O)C1CCCC1	27	-4	2	34	-11	nt
COc1ccc(/C=C/c2nnc(NC(=O)CSc3ccc(C)cc3)s2)cc1	23	124*	7	1	-30	nt
Cc1ccc([N+](=O)[O-])cc1N=Nc1c(-c2ccc([N+](=O)[O-])cc2)[nH]n(C(N)=S)c1=O	82*	-16	8	-1	-4	+
COc1ccc(-n2cccc2/C=C2\C(=N)N3N=C(c4ccco4)SC3=NC2=O)cc1	93*	-46	-4	-10	-1	+
O=C(O)c1cc2c(ccc3ccccc32)oc1=O	-15	11	0	12	-5	nt
O=C(O)c1cccnc1SCc1cccc(Br)c1	nt	nt	-1	nt	nt	nt
COC(=O)COc1ccc(C2Nc3c(Cl)ccc(C(=O)O)c3C3C=CCC32)cc1 (stereo not drawn)	76*	-3	3	19	16	i
Cc1ccc(NC(=O)CN(C)Cc2nc3c(Br)cc(Br)cc3c(=O)[nH]2)cc1	74*	-5	-4	-6	8	+
Cc1ccc(NC(=O)C2C3CCCC2C3c2ccccc2)cc1 (stereo not drawn)	1	2	-5	0	33	nt
C=CCSc1nnc(NC(=O)C23CC4CC(CC(NC(C)=O)(C4)C2)C3)s1	nt	nt	1	nt	nt	nt
O=C(/C=C/c1c[nH]c2ccccc12)c1cccc2ccccc12	-1	8	17*	20	-5	nt
Cc1ccc(/C=C2/NC(=O)N(Cc3ccccc3)C2=O)o1	7	25	-1	28	-6	nt
Cc1nc2ccc(NC(=O)c3cc(S(=O)(=O)N(C)c4ccccc4)ccc3Cl)cc2s1	52*	-7	0	-5	-9	+
CCN(CC)c1ccc(C(=O)O)cc1	1	3	6	-1	2	nt
COc1ccc(CCNC(=O)c2cnc3ccccn3c2=O)cc1	-3	4	-5	-1	-25	nt
C(=N\Nc1ncnc2nc[nH]c12)/c1cccs1	82*	1	-6	1	-60	+
O=C1C=CC(O)(c2cc(=O)c3c(O)cc(O)cc3o2)C=C1	53*	6	7	9	-16	i
SMILES	Hck Nef HTS	Runt-SMMHC FRET	RanGTP-Impb inh	Runt-CBFb FRET	TbHK1 inh	Hck-Nef confirm
CC(=O)c1ccc2c(c1)C1C=CCC1C(C(=O)O)N2 (stereo not drawn)	74*	43	nt	28	1	+
CCN(CC)c1ccc(/C=C2\C(=O)c3ccc(C(=O)O)cc3C2=O)cc1	64*	-100	nt	-30	6	i
Cc1ccc(NC(=O)CCC(=O)N/N=C/c2coc3ccc(F)cc3c2=O)cc1	nt	nt	1	nt	nt	nt
COc1ccc(CCc2nnc(NS(C)(=O)=O)s2)cc1	nt	nt	27*	nt	nt	nt
Cc1ccc(C2C(C#N)=C(N)Oc3cc4c(cc32)OCO4)cc1 (stereo not drawn)	5	33	12	24	-2	nt
COc1ccc(N=CC=C2OC(C)(C)C(C)(C)O2)cc1OC	15	-4	15*	4	-25	nt
CC(=O)Nc1ccc(SCC(=O)N2CCN(S(=O)(=O)c3ccccc3)CC2)cc1	nt	nt	0	nt	nt	nt
Cc1nn(C)cc1CNCc1c(C(=O)N2CCCCC2)nc2c(C)cccn12	10	4	5	0	5	nt
CCOC(=O)c1c(NS(=O)(=O)c2cccc(OC)c2)sc2c1CCC2	7	69*	-29	-15	0	nt
Cc1cc(C)c2oc(C(=O)Nc3ccc(S(=O)(=O)Nc4nccs4)cc3)cc(=O)c2c1	51*	-1	7	-4	-21	i
CCN1CCN(Cc2ccc(NC(=O)c3ccc(C)c(NC(=O)c4ccnnc4)c3)cc2C(F)(F)F)CC1	55*	1	0	2	-2	i
O=C(N/N=C/c1ccc2c(c1)OCO2)C1COc2ccccc2O1 (stereo not drawn)	1	-2	-3	-1	-8	nt
Cc1cc(NC(=O)c2sccc2C)n(-c2nc3ccccc3[nH]2)n1	26	-1	3	0	2	nt
Cc1ccc(S(=O)(=O)c2cc3cc(Br)ccc3oc2=O)cc1	3	-49	3	-8	32	nt
Cc1cc(O)cc(O)c1C=NCc1ccco1	0	6	4	10	-31	nt
Cc1ccccc1OCC(=O)O/N=C(\N)c1ccncc1	nt	nt	3	nt	nt	nt
CC(=O)C1C(c2ccncc2)NC(=O)NC1(O)C(F)(F)F (stereo not drawn)	6	-2	3	2	4	nt
Cc1ccc(O)c(-c2cc(-c3ccccc3C)[nH]n2)c1	52*	-1	-2	0	15	+
O=C(Nc1ccc(-n2nncc2-c2ccco2)cc1)c1cc2ccccc2oc1=O	51*	-33	-1	4	-8	+
CCCCCCCCCC(=O)N/N=C/c1ccc(C)s1	-1	-2	-2	0	13	nt
Nc1[nH]nc2nc(N3CCOCC3)nc(-c3ccccc3)c12	67*	4	-4	0	25	+
CCOC(=O)c1ccc(NC(=O)Cn2ncc(Cl)c(Cl)c2=O)cc1	59*	-7	-3	-5	9	+
CCc1ccc(N2C(=O)C(Cl)=C(N3CCCCCC3)C2=O)cc1	nt	nt	-2	nt	nt	nt
COc1cccc(/C=C/C(=O)NCc2ccc3c(c2)OCO3)c1	nt	nt	5	nt	nt	nt
CC(=O)Nc1ccc(S(=O)(=O)c2c(N)n(CCN3CCOCC3)c3nc4ccccc4nc23)cc1	31	10	-2	30	-26	nt
